The values below come from ChEMBL document CHEMBL3045046, “Synthesis, herbicidal activities, and 3D-QSAR of 2-cyanoacrylates containing aromatic methylamine moieties” (J Agric Food Chem, 2008).

Holding throughout (format): functional
Assay [1] concerns Digitaria sanguinalis. Kind of assay: Herbicidal activity against hairy Digitaria sanguinalis (hairy crabgrass) assessed as inhibition of herb growth at 1.5 kg/ha during preemergence treatment protocol. The note with it: pre-emergence, read-out: GI.
Assay [2] deals with Medicago sativa. Kind of assay: Herbicidal activity against Medicago sativa (alfalfa) assessed as inhibition of herb growth at 1.5 kg/ha during postemergence treatment protocol. The following applies: post-emergence, read-out: GI.
For assay [3], the system named is Amaranthus retroflexus. The assay is described as follows: Herbicidal activity against Amaranthus retroflexus assessed as inhibition of herb growth at 1.5 kg/ha during postemergence treatment protocol. The note with it: post-emergence, read-out: GI.
The test system of assay [4] is Medicago sativa. Kind of assay: Herbicidal activity against Medicago sativa (alfalfa) assessed as inhibition of herb growth at 1.5 kg/ha during preemergence treatment protocol. The note with it: pre-emergence, read-out: GI.
In assay [5] the test system is Brassica napus. The assay is described as follows: Herbicidal activity against Brassica napus (oilseed rape) assessed as inhibition of herb growth at 1.5 kg/ha during preemergence treatment protocol. The note with it: pre-emergence, read-out: GI.
The test system of assay [6] is Amaranthus retroflexus. The assay is described as follows: Herbicidal activity against Amaranthus retroflexus assessed as inhibition of herb growth at 1.5 kg/ha during preemergence treatment protocol. The following applies: pre-emergence, read-out: GI.
Assay [7] relates to Digitaria sanguinalis. The assay is described as follows: Herbicidal activity against hairy Digitaria sanguinalis (hairy crabgrass) assessed as inhibition of herb growth at 1.5 kg/ha during postemergence treatment protocol. The following applies: post-emergence, read-out: GI.
Assay [8] concerns Brassica napus. The assay is described as follows: Herbicidal activity against Brassica napus (oilseed rape) assessed as inhibition of herb growth at 1.5 kg/ha during postemergence treatment protocol. The note with it: post-emergence, read-out: GI.
The subject of the next assay is Spinacia oleracea. Kind of assay: Inhibition of photosynthetic electron transport in Spinacia oleracea (spinach)isolated chloroplasts assessed as inhibition of Hill reaction. In outline: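 Chloroplasts from fresh spinach leaves, homogenised in ice-cold pH 7.8 buffer (0.4 M sucrose, 10 mM NaCl, 50 mM Tris-HCl), spun 3 min 120g then 5 min 1000g at 4 °C. Reaction buffer 350 mM NaCl, 10 mM Tris-HCl pH 7.8 with DCPIP; 2 min light (360 µmol m^-2 s^-1), DCPIP reduction at 620 nm. Compounds 0.01 mg/L–0.3 mg/mL in […]/water, ≥triplicate; IC50 by log-linear regression.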

[9] abbreviates: Spinacia oleracea, read-out: pIC50 (converted).

`CCOCCOC(=O)/C(C#N)=C(\NCc1cnc(OC)nc1)C(C)C`: the inhibition of growth at 1500 g/ha in the assay on Digitaria sanguinalis [1] turned out to be 46.2%; with Medicago sativa [2], 74%; in the assay with Amaranthus retroflexus [3] it was 3.4%; with Medicago sativa [4] it was 57.1%; in the assay with Brassica napus [5], 0%; with Amaranthus retroflexus [6], 22.2%. For the same compound, the inhibition of growth at 1500 g/ha in the assay on Digitaria sanguinalis [7] came to 52.2%; in the assay with Brassica napus [8], 19.4%.

On to `CCOCCOC(=O)/C(C#N)=C(\NCc1cnc(OCC)nc1)SC`, for which the inhibition of growth at 1500 g/ha was 12.5% with Digitaria sanguinalis [1]; 40.8% in the assay with Medicago sativa [2]; 26.4% with Amaranthus retroflexus [3]; 31.1% in the assay on Medicago sativa [4]; 0% in the assay on Brassica napus [5]; 15.9% in the assay on Amaranthus retroflexus [6]. Besides, the inhibition of growth at 1500 g/ha was determined as 8.7% with Digitaria sanguinalis [7] and 16.1% with Brassica napus [8]. Moreover, the IC50 was 1.45 ppm in the assay with Spinacia oleracea and 1.07 µM with Spinacia oleracea (setting [9]).

As to `CCOCCOC(=O)/C(C#N)=C(\NCC1CCCO1)SC` (stereo not given), the inhibition of growth at 1500 g/ha came to 35.7% with Digitaria sanguinalis [1]; 23.4% in the assay with Medicago sativa [2]; 37.8% in the assay with Amaranthus retroflexus [3]; 21.8% in the assay with Medicago sativa [4]; 0% in the assay on Brassica napus [5]; 9.5% in the assay on Amaranthus retroflexus [6]. Also, the inhibition of growth at 1500 g/ha with Digitaria sanguinalis [7] was 0%; in the assay on Brassica napus [8] it was 47.5%. Moreover, the IC50 in the assay on Spinacia oleracea was 27.92 ppm; in the assay with Spinacia oleracea (setting [9]) it was 20.9 µM.

Regarding `CCOCCOC(=O)/C(C#N)=C(\NCC1CCCO1)C(C)C` (stereo not given), the inhibition of growth at 1500 g/ha in the assay with Digitaria sanguinalis [1] worked out at 40%; with Medicago sativa [2], 60.5%; in the assay with Amaranthus retroflexus [3], 100%; in the assay with Medicago sativa [4], 20.3%; in the assay with Brassica napus [5] it was 80%; in the assay with Amaranthus retroflexus [6] it was 3.2%. Besides, the figures for the inhibition of growth at 1500 g/ha in the assay on Digitaria sanguinalis [7] and in the assay with Brassica napus [8] were 100% and 97.2%, respectively. The IC50 in the assay with Spinacia oleracea is 6.874 ppm; in the assay with Spinacia oleracea (setting [9]), 6.92 µM.

Turning to `CCOCCOC(=O)/C(C#N)=C(\NCC1CCOC1)C(C)C` (stereo not given), the inhibition of growth at 1500 g/ha came out at 0% in the assay with Digitaria sanguinalis [1]; 41.3% in the assay on Medicago sativa [2]; 37.8% with Amaranthus retroflexus [3]; 2.3% in the assay with Medicago sativa [4]; 0% with Brassica napus [5]; 12.6% with Amaranthus retroflexus [6]. Also, the inhibition of growth at 1500 g/ha turned out to be 57.6% in the assay with Digitaria sanguinalis [7] and 88.2% in the assay with Brassica napus [8]. Besides, the IC50 in the assay with Spinacia oleracea is 41.4 ppm; in the assay with Spinacia oleracea (setting [9]), 41.7 µM.

Turning to `CCOCCOC(=O)/C(C#N)=C(\NCc1ccoc1)C(C)C`, the inhibition of growth at 1500 g/ha amounted to 33.6% with Digitaria sanguinalis [1]; 13.2% in the assay with Medicago sativa [2]; 27.4% with Amaranthus retroflexus [3]; 10.5% with Medicago sativa [4]; 0% in the assay with Brassica napus [5]; 22.1% in the assay on Amaranthus retroflexus [6]. Further, the inhibition of growth at 1500 g/ha with Digitaria sanguinalis [7] worked out at 0%; in the assay on Brassica napus [8], 51.9%. The IC50 in the assay with Spinacia oleracea was 6.6 ppm; in the assay with Spinacia oleracea (setting [9]), 6.61 µM.

On to `CCOCCOC(=O)/C(C#N)=C(\NCc1cnc(OC(C)C)s1)C(C)C`, for which the inhibition of growth at 1500 g/ha in the assay with Digitaria sanguinalis [1] was 6.9%; in the assay on Medicago sativa [2] it was 43.4%; in the assay on Amaranthus retroflexus [3] it was 100%; in the assay with Medicago sativa [4], 1.7%; in the assay on Brassica napus [5] it was 51.4%; with Amaranthus retroflexus [6], 100%. For the same compound, the inhibition of growth at 1500 g/ha in the assay on Digitaria sanguinalis [7] stood at 60.8%; in the assay on Brassica napus [8] it was 100%. Besides, the IC50 in the assay with Spinacia oleracea is 0.076 ppm; in the assay on Spinacia oleracea (setting [9]), 0.0759 µM.

On to `CCOCCOC(=O)/C(C#N)=C(\NCc1cnc(OCC(F)(F)F)s1)SC`, for which the inhibition of growth at 1500 g/ha turned out to be 8.9% in the assay on Digitaria sanguinalis [1]; 60.9% with Medicago sativa [2]; 98.7% in the assay with Amaranthus retroflexus [3]; 1.7% in the assay with Medicago sativa [4]; 65.4% with Brassica napus [5]; 43.2% in the assay with Amaranthus retroflexus [6]. Also, the inhibition of growth at 1500 g/ha in the assay on Digitaria sanguinalis [7] is 47.2%; in the assay on Brassica napus [8], 100%. For the same compound, the IC50 was 0.055 ppm in the assay on Spinacia oleracea and 0.055 µM in the assay with Spinacia oleracea (setting [9]).

For `CCOCCOC(=O)/C(C#N)=C(\NCc1cnc(OCC(F)(F)F)s1)C(C)C`, the inhibition of growth at 1500 g/ha in the assay on Digitaria sanguinalis [1] was determined as 34.6%; in the assay on Medicago sativa [2], 53.3%; in the assay with Amaranthus retroflexus [3] it was 100%; with Medicago sativa [4], 0%; in the assay on Brassica napus [5] it was 71.9%; with Amaranthus retroflexus [6], 51%. For the same compound, the inhibition of growth at 1500 g/ha is 95.2% in the assay on Digitaria sanguinalis [7] and 100% in the assay on Brassica napus [8]. For the same compound, the values for the IC50 in the assay on Spinacia oleracea and in the assay on Spinacia oleracea (setting [9]) were 0.074 ppm and 0.0741 µM, respectively.

For the compound `CCOCCOC(=O)/C(C#N)=C(\NCc1ccc(Cl)nn1)SC`, the inhibition of growth at 1500 g/ha amounted to 0% in the assay on Digitaria sanguinalis [1]; 27.8% in the assay with Medicago sativa [2]; 21.8% with Amaranthus retroflexus [3]; 0% in the assay on Medicago sativa [4]; 12.5% in the assay with Brassica napus [5]; 43.2% in the assay on Amaranthus retroflexus [6]. Also, the inhibition of growth at 1500 g/ha amounted to 28.8% with Digitaria sanguinalis [7] and 81% in the assay with Brassica napus [8]. For the same compound, the IC50 in the assay on Spinacia oleracea was 3.99 ppm; with Spinacia oleracea (setting [9]), 3.98 µM.

As to `CCOCCOC(=O)/C(C#N)=C(\NCc1ccc(Cl)nn1)C(C)C`, the inhibition of growth at 1500 g/ha is 10.9% in the assay with Digitaria sanguinalis [1]; 31.4% in the assay with Medicago sativa [2]; 91.6% in the assay on Amaranthus retroflexus [3]; 4.5% in the assay with Medicago sativa [4]; 59.5% with Brassica napus [5]; 27% in the assay with Amaranthus retroflexus [6]. Further, the inhibition of growth at 1500 g/ha was found to be 48% in the assay with Digitaria sanguinalis [7] and 100% in the assay with Brassica napus [8]. Moreover, the IC50 with Spinacia oleracea is 4.3 ppm; in the assay with Spinacia oleracea (setting [9]) it was 4.27 µM.

Turning to `CCOCCOC(=O)/C(C#N)=C(\NCc1ccc(OCC)nn1)SC`, the inhibition of growth at 1500 g/ha worked out at 0% with Digitaria sanguinalis [1]; 24.2% in the assay on Medicago sativa [2]; 32.9% with Amaranthus retroflexus [3]; 0% in the assay on Medicago sativa [4]; 0% with Brassica napus [5]; 56.8% in the assay with Amaranthus retroflexus [6]. Further, the inhibition of growth at 1500 g/ha in the assay with Digitaria sanguinalis [7] amounted to 0.8%; in the assay with Brassica napus [8], 64.6%. Moreover, the results for the IC50 in the assay with Spinacia oleracea and in the assay on Spinacia oleracea (setting [9]) were 12.29 ppm and 9.12 µM, respectively.

Take `CCOCCOC(=O)/C(C#N)=C(\NCc1ccc(OCC)nn1)C(C)C`: the inhibition of growth at 1500 g/ha was determined as 26.7% in the assay on Digitaria sanguinalis [1]; 50.7% in the assay on Medicago sativa [2]; 70.2% in the assay with Amaranthus retroflexus [3]; 0% in the assay on Medicago sativa [4]; 44.9% with Brassica napus [5]; 54% in the assay with Amaranthus retroflexus [6]. Further, the inhibition of growth at 1500 g/ha in the assay on Digitaria sanguinalis [7] turned out to be 57.6%; with Brassica napus [8], 100%.

Regarding `CCOCCOC(=O)/C(C#N)=C(\NCc1ccc(N2CCOCC2)nn1)SC`, the inhibition of growth at 1500 g/ha in the assay with Digitaria sanguinalis [1] was 6.9%; in the assay with Medicago sativa [2], 32.8%; in the assay with Amaranthus retroflexus [3] it was 24%; in the assay with Medicago sativa [4], 10.1%; in the assay with Brassica napus [5] it was 10.9%; with Amaranthus retroflexus [6], 13.5%. For the same compound, the values for the inhibition of growth at 1500 g/ha in the assay with Digitaria sanguinalis [7] and with Brassica napus [8] were 2.4% and 18.1%, respectively.

As to `CCOCCOC(=O)/C(C#N)=C(\NCc1ccc(N2CCOCC2)nn1)C(C)C`, the inhibition of growth at 1500 g/ha turned out to be 22.8% in the assay on Digitaria sanguinalis [1]; 15.2% in the assay with Medicago sativa [2]; 19.1% in the assay with Amaranthus retroflexus [3]; 2.6% with Medicago sativa [4]; 49.8% in the assay on Brassica napus [5]; 5.4% in the assay with Amaranthus retroflexus [6]. Further, the inhibition of growth at 1500 g/ha amounted to 13.6% in the assay on Digitaria sanguinalis [7] and 85.4% in the assay with Brassica napus [8].

Regarding `CCOCCOC(=O)/C(C#N)=C(\NCc1cnc(OC)nc1)SC`, the inhibition of growth at 1500 g/ha in the assay with Digitaria sanguinalis [1] was found to be 26%; in the assay with Medicago sativa [2] it was 45.1%; in the assay on Amaranthus retroflexus [3] it was 15.5%; with Medicago sativa [4], 42.8%; in the assay with Brassica napus [5], 42.4%; in the assay on Amaranthus retroflexus [6], 58.1%. In addition, the figures for the inhibition of growth at 1500 g/ha in the assay on Digitaria sanguinalis [7] and in the assay with Brassica napus [8] were 2.2% and 28.8%, respectively. The values for the IC50 with Spinacia oleracea and with Spinacia oleracea (setting [9]) were 3.79 ppm and 3.8 µM, respectively.

In the case of `CCOCCOC(=O)/C(C#N)=C(/CC)NCc1cnc(OC)nc1`, the inhibition of growth at 1500 g/ha in the assay with Digitaria sanguinalis [1] came out at 36%; in the assay on Medicago sativa [2], 26%; with Amaranthus retroflexus [3], 20.7%; in the assay on Medicago sativa [4], 29.4%; in the assay with Brassica napus [5], 51.5%; with Amaranthus retroflexus [6] it was 34.6%. Further, the inhibition of growth at 1500 g/ha in the assay with Digitaria sanguinalis [7] worked out at 2.2%; with Brassica napus [8], 63.7%.
